In series [1] the test system is Rattus norvegicus. Briefly: Anticonvulsant activity in Sprague-Dawley rat assessed as protection from maximum electric shock-induced seizures at 30 mg/kg, po measured after 2 hrs. It is filed as functional. Put shortly:
(§1)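 Male Sprague–Dawley rats, four per group, given 30 mg/kg orally as a suspension in 0.5% methylcellulose/water. MES stimulus 150 mA, 60 Hz, 0.2 s via corneal electrodes. Tested at 0.25, 0.5, 1, 2 and 4 h; value is rats protected out of four.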

Series [2] relates to Mus musculus. Description: Neurotoxicity in CF-1 albino mouse assessed as motor impairment, ip measured after 4 hrs by rotarod test. The series is classed as toxicity, organism-based. To be noted: in vivo. For orientation: The rotarod test checks motor coordination on a turning rod.
Series [3] is described as follows: Neurotoxicity in ip dosed CF-1 albino mouse assessed as motor impairment by rotarod test. The series is classed as toxicity, organism-based. To be noted: in vivo.
Series [4] deals with Rattus norvegicus. Description: Anticonvulsant activity in Sprague-Dawley rat assessed as protection from maximum electric shock-induced seizures at 30 mg/kg, po measured after 0.5 hrs. It is filed as functional. Put shortly:
as §1

Series [5] concerns Mus musculus. Briefly: Anticonvulsant activity in ip dosed CF-1 albino mouse assessed as protection from maximal electric shock-induced seizures. It is filed as functional. Put shortly: (§2)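 ED50 and TD50 determined in male CF-1 mice after ip dosing (0.5% methylcellulose suspension) at the previously estimated time of peak effect. MES 50 mA, 60 Hz, 0.2 s. Groups of eight, with doses varied until at least three points fell between 10–90% protection or motor impairment. Regression gives ED50/TD50 with 95% confidence intervals; PI = TD50/ED50.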

Series [6] concerns Rattus norvegicus. Description: Anticonvulsant activity in Sprague-Dawley rat assessed as protection from maximum electric shock-induced seizures at 30 mg/kg, po measured after 4 hrs. It is filed as functional. Put shortly: as §1
The subject of series [7] is Rattus norvegicus. Description: Neurotoxicity in Sprague-Dawley rat assessed as motor impairment at 30 mg/kg, po by rotarod test. The series is classed as toxicity, organism-based. More on the design: dose 30 mg/kg, route oral. The following applies: in vivo. Put shortly:
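Male Sprague–Dawley rats, four animals, oral 30 mg/kg in 0.5% methylcellulose/water. Motor impairment on the rotarod (failure to keep balance for 1 min) assessed alongside MES at five times from 0.25 to 4 h.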

Series [8] relates to Mus musculus. Description: Anticonvulsant activity in ip dosed CF-1 albino mouse assessed as protection from maximal electric shock-induced seizures measured after 4 hrs. It is filed as functional. To be noted: read-out: MED. Put shortly:
(§3)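 Male CF-1 mice dosed ip at 30, 100 or 300 mg/kg, suspension in 0.5% methylcellulose/water. MES: corneal electrodes primed with electrolyte containing anaesthetic, 50 mA, 60 Hz, 0.2 s. Examined 0.5 and 4 h after dosing. Value is the minimum dose protecting half or more of the animals.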

The test system of series [9] is Mus musculus. Briefly: Anticonvulsant activity in ip dosed maximal electric shock-induced CF-1 albino mouse assessed as time of peak effect. It is filed as functional. Put shortly: as §2
Series [10] deals with Mus musculus. Description: Anticonvulsant activity in CF-1 albino mouse assessed as protection from maximal electric shock-induced seizures at 300 mg/kg, ip measured after 0.5 hrs. It is filed as functional, organism-based. Also on record: dose 300 mg/kg. Put shortly:
as §3

Series [11] deals with Rattus norvegicus. Briefly: Anticonvulsant activity in Sprague-Dawley rat assessed as protection from maximum electric shock-induced seizures at 30 mg/kg, po measured after 1 hr. It is filed as functional. Put shortly: as §1
For series [12], the species on record is Mus musculus. Briefly: Protective index, ratio of TD50 for CF-1 albino mouse to ED50 for CF-1 albino mouse assessed as protection from maximum electric shock-induced seizures. The series is classed as functional. Put shortly:
as §2

For series [13], the system named is Mus musculus. Briefly: Neurotoxicity in CF-1 albino mouse assessed as motor impairment at 300 mg/kg, ip measured after 0.5 hrs by rotarod test. Also on record: dose 300 mg/kg, route intraperitoneal. It is filed as toxicity, organism-based. To be noted: in vivo. Put shortly:
(§4)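 Rotarod neurotoxicity in male CF-1 mice given ip doses of 30, 100 or 300 mg/kg (0.5% methylcellulose suspension), examined 0.5 and 4 h after dosing. Impairment means failing to hold balance on the rod for 1 min. Value is the minimum dose causing toxicity in half or more of the animals; response comments are recorded.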

Series [14] concerns Rattus norvegicus. Description: Anticonvulsant activity in Sprague-Dawley rat assessed as protection from maximum electric shock-induced seizures at 30 mg/kg, po measured after 0.25 hrs. The series is classed as functional. Put shortly: as §1
Series [15] relates to Mus musculus. Briefly: Neurotoxicity in CF-1 albino mouse assessed as myoclonic jerks at 100 mg/kg, ip measured after 0.5 hrs by rotarod test. The series is classed as toxicity, organism-based. Also on record: dose 100 mg/kg, route intraperitoneal. To be noted: in vivo.
Series [16] deals with Mus musculus. Briefly: Neurotoxicity in ip dosed CF-1 albino mouse assessed as motor impairment measured after 0.5 hrs by rotarod test. The following applies: in vivo. The series is classed as toxicity, organism-based. Put shortly:
as §4

The subject of series [17] is Mus musculus. Description: Anticonvulsant activity in ip dosed CF-1 albino mouse assessed as protection against subcutaneous pentylenetetrazol-induced seizures measured after 4 hrs. To be noted: read-out: MED. The series is classed as functional. Put shortly: (§5)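 scPTZ test in male CF-1 mice. Compound suspended in 0.5% methylcellulose/water, ip at 30, 100 or 300 mg/kg. Pentylenetetrazole 85 mg/kg (CD97, clonic seizures lasting at least 5 s) given subcutaneously at the test time, read at 0.5 and 4 h. Value is the minimum dose protecting half or more of the animals.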

The subject of series [18] is Mus musculus. Description: Anticonvulsant activity in ip dosed CF-1 albino mouse assessed as protection from maximal electric shock-induced seizures measured after 0.5 hrs. To be noted: read-out: MED. The series is classed as functional. Put shortly:
as §3

In series [19] the test system is Mus musculus. Briefly: Neurotoxicity in CF-1 albino mouse assessed as myoclonic jerks at 300 mg/kg, ip measured after 4 hrs by rotarod test. The series is classed as toxicity, organism-based. More on the design: dose 300 mg/kg, route intraperitoneal. To be noted: in vivo.
For series [20], the system named is Mus musculus. Description: Anticonvulsant activity in ip dosed CF-1 albino mouse assessed as protection against subcutaneous pentylenetetrazol-induced seizures measured after 0.5 hrs. The series is classed as functional. To be noted: read-out: MED. Put shortly:
as §5

The test system of series [21] is Mus musculus. Briefly: Neurotoxicity in CF-1 albino mouse assessed as motor impairment at 300 mg/kg, ip measured after 4 hrs by rotarod test. It is filed as toxicity, organism-based. Also on record: dose 300 mg/kg, route intraperitoneal. To be noted: in vivo. Put shortly:
as §4

Series [22] has as its system Rattus norvegicus. Briefly: Anticonvulsant activity in po dosed maximum electric shock-induced Sprague-Dawley rat assessed as time of peak effect. The series is classed as functional. Put shortly:
(§6)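 Male Sprague–Dawley rats dosed orally (0.5% methylcellulose suspension). MES 150 mA, 60 Hz, 0.2 s; rotarod impairment is failure to keep balance for 1 min. Groups of eight, at the previously estimated time of peak effect, with doses varied until at least three points fell in the 10–90% range. ED50/TD50 with 95% confidence intervals from regression; PI = TD50/ED50.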

A short description of series [23]: Neurotoxicity in po dosed Sprague-Dawley rat assessed as motor impairment measured at time of peak effect by rotarod test. It is filed as toxicity, organism-based. To be noted: in vivo. Put shortly: as §6
For series [24], the system named is Rattus norvegicus. Briefly: Anticonvulsant activity in po dosed Sprague-Dawley rat assessed as protection from maximum electric shock-induced seizures. It is filed as functional. Put shortly:
as §6

The species named for series [25] is Rattus norvegicus. Description: Protective index, ratio of TD50 for Sprague-Dawley rat to ED50 for Sprague-Dawley rat assessed as protection from maximum electric shock-induced seizures. The series is classed as functional. Put shortly:
as §6

Series [26] has as its system Mus musculus. Briefly: Anticonvulsant activity in ip dosed 6 Hz psychomotor-induced seizure in CF-1 albino mouse assessed as time of peak effect. The series is classed as functional.

Results on four compounds are retold here after ChEMBL document CHEMBL2086314, “Synthesis and anticonvulsant activity of new N-Mannich bases derived from 3-(2-fluorophenyl)- and 3-(2-bromophenyl)-pyrrolidine-2,5-diones. Part II” (Bioorg Med Chem, 2012).

Activity calls are given as the source filed them. The rule behind the calls is not given here.

`O=C1CC(c2ccccc2F)C(=O)N1CN1CCN(c2ccc(F)cc2)CC1` (racemic): the Activity in series [1] is reported as 25%; in [4], 0%; in series [6], 50%; in [7], “Non-toxic”; in [11] it was 0%; in series [13] it was “Non-toxic”. In addition, in series [14], the Activity stood at 0%. In [2], the MTC is 300 mg/kg. The TD50 in series [3] was determined as 166 mg/kg. Also, the ED50 in series [5] is 101 mg/kg. Further, the minimal effective dose in series [8] was determined as 30 mg/kg. In series [9], the Time stood at 4 h. In series [10], the outcome was inactive. Also, in series [12], the “Ratio TD50/ED50” value is on record as 1.65.
Turning to `Cl.Cl.O=C1CC(c2ccccc2Br)C(=O)N1CN1CCN(CCO)CC1` (racemic), the Activity is 0% in series [1]; “Toxic” in series [15]; 25% in [4]; 25% in [6]; “Toxic” in series [19]; “Non-toxic” in [7]. The Activity in [11] was 0%; in series [21], “Non-toxic”; in series [14] it was 25%. Besides, the MTC in series [16] is 300 mg/kg. Moreover, the minimal effective dose in series [17] worked out at 300 mg/kg; in series [18] it was 100 mg/kg; in series [20] it was 100 mg/kg; in series [8], 100 mg/kg.
Turning to `O=C1CC(c2ccccc2Br)C(=O)N1CN1CCN(c2ccc(F)cc2)CC1` (racemic), the Activity is on record as 50% in series [1]; 25% in series [4]; 75% in series [6]; “Non-toxic” in series [7]; 25% in series [11]; “Non-toxic” in series [13]. In addition, the Activity entry in series [21] is reported as “Non-toxic”; in [14], 25%. The Time in series [22] and in [9] was 4 h throughout. Further, the TD50 in [3] was found to be 466 mg/kg; in [23], 62.4 mg/kg. Besides, the ED50 in series [5] is 79.9 mg/kg; in series [24], 7.4 mg/kg. In addition, the minimal effective dose in series [8] came out at 100 mg/kg. In series [10], the outcome was inactive. The “Ratio TD50/ED50” value is 8.43 in series [25] and 5.83 in series [12].
As for `CC[C@@H](C(N)=O)N1CCCC1=O`, in [3], the TD50 was > 500 mg/kg. For the same compound, the Time in series [26] came to 1 h.

In general, TD50 refers to the dose at which the toxic effect under study appears in half of the subjects. For orientation: ED50 means the dose at which the effect has come halfway, by size or by number of responders.
